How the values were obtained:
Format in all cases: functional
SK-MEL-2 = assay: Cytotoxicity against human SK-MEL-2 cells by SRB assay
Summary of the method: (§1)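 NCI 60 human tumor cell line panel, sulforhodamine B (SRB) protein-stain read-out. Compounds were first screened at a single dose of 10^-5 M, and selected compounds were then tested in a five-dose format. GI50 is the drug concentration giving a 50% reduction in net protein increase relative to control cells.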

[1] = Cytotoxicity against human OVCAR4 cells by SRB assay; settings: OVCAR-4; summary of the method: as §1
KM12 = assay: Cytotoxicity against human KM12 cells by SRB assay; summary of the method: as §1
[2] = Cytotoxicity against human SF268 cells by SRB assay; settings: SF-268; summary of the method: as §1
A549 = assay: Cytotoxicity against human A549 cells by SRB assay; summary of the method: as §1
[3] = Cytotoxicity against human RPMI8226 cells by SRB assay; settings: RPMI-8226; summary of the method: as §1
[4] = Cytotoxicity against human HOP92 cells by SRB assay; settings: HOP-92; summary of the method: as §1
[5] = Cytotoxicity against human IGROV1 cells by SRB assay; settings: IGROV-1
Summary of the method: (§2)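 NCI 60-cell-line panel using sulforhodamine B protein stain. Initial single-dose screen at 10^-5 M, then five-dose testing. GI50 is the drug concentration giving a 50% reduction in net protein increase relative to control cells.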

A498 = assay: Cytotoxicity against human A498 cells by SRB assay; summary of the method: as §1
K562 = assay: Cytotoxicity against human K562 cells by SRB assay; summary of the method: as §1
MDA-MB-468 = assay: Cytotoxicity against human MDA-MB-468 cells by SRB assay; summary of the method: as §1
MDA-MB-231 = assay: Cytotoxicity against human MDA-MB-231 cells by SRB assay; summary of the method: as §1
[6] = Cytotoxicity against human SF539 cells by SRB assay; settings: SF-539; summary of the method: as §1
HT-29 = assay: Cytotoxicity against human HT-29 cells by SRB assay; summary of the method: as §1
[7] = Cytotoxicity against human SNB75 cells by SRB assay; settings: SNB-75; summary of the method: as §1
[8] = Cytotoxicity against human LOXIMVI cells by SRB assay; settings: LOX IMVI; summary of the method: as §2
[9] = Cytotoxicity against human MOLT4 cells by SRB assay; settings: MOLT-4; summary of the method: as §1
NCI/ADR-RES = assay: Cytotoxicity against human NCI/ADR-RES cells by SRB assay; summary of the method: as §1
[10] = Cytotoxicity against human HOP62 cells by SRB assay; settings: HOP-62; summary of the method: as §1
U-251 = assay: Cytotoxicity against human U251 cells by SRB assay; summary of the method: as §1
[11] = Cytotoxicity against human Hs578T cells by SRB assay; settings: Hs-578T; summary of the method: as §1
M14 = assay: Cytotoxicity against human M14 cells by SRB assay; summary of the method: as §1
[12] = Cytotoxicity against human SNB19 cells by SRB assay; settings: SNB-19; summary of the method: as §1
[13] = Cytotoxicity against human HL-60(TB) cells by SRB assay; summary of the method: as §2
[14] = Cytotoxicity against human SW620 cells by SRB assay; settings: SW-620; summary of the method: as §1
ACHN = assay: Cytotoxicity against human ACHN cells by SRB assay; summary of the method: as §1
[15] = Cytotoxicity against human HCC2998 cells by SRB assay; settings: HCC 2998; summary of the method: as §1
786-0 = assay: Cytotoxicity against human 786-0 cells by SRB assay; summary of the method: as §1
[16] = Cytotoxicity against human HCT15 cells by SRB assay; settings: HCT-15; summary of the method: as §1
[17] = Cytotoxicity against human UO31 cells by SRB assay; settings: UO-31; summary of the method: as §1
CCRF-CEM = assay: Cytotoxicity against human CCRF-CEM cells by SRB assay; summary of the method: as §1
NCI-H522 = assay: Cytotoxicity against human NCI-H522 cells by SRB assay; summary of the method: as §1
SR = assay: Cytotoxicity against human SR cells by SRB assay; summary of the method: as §1
[18] = Cytotoxicity against human SKOV3 cells by SRB assay; settings: SK-OV-3; summary of the method: as §1
[19] = Cytotoxicity against human COLO205 cells by SRB assay; settings: COLO 205; summary of the method: as §1
NCI-H23 = assay: Cytotoxicity against human NCI-H23 cells by SRB assay; summary of the method: as §1
MDA-MB-435 = assay: Cytotoxicity against human MDA-MB-435 cells by SRB assay; summary of the method: as §1
[20] = Cytotoxicity against human OVCAR3 cells by SRB assay; settings: OVCAR-3; summary of the method: as §1
SK-MEL-5 = assay: Cytotoxicity against human SK-MEL-5 cells by SRB assay; summary of the method: as §1
[21] = Cytotoxicity against human HCT116 cells by SRB assay; settings: HCT-116; summary of the method: as §1
[22] = Cytotoxicity against human SF295 cells by SRB assay; settings: SF-295; summary of the method: as §1
MCF7 = assay: Cytotoxicity against human MCF7 cells by SRB assay; summary of the method: as §1
[23] = Cytotoxicity against human UACC62 cells by SRB assay; settings: UACC-62; summary of the method: as §1
SK-MEL-28 = assay: Cytotoxicity against human SK-MEL-28 cells by SRB assay; summary of the method: as §1
CAKI-1 = assay: Cytotoxicity against human CAKI-1 cells by SRB assay; summary of the method: as §1

COc1ccc(/C=C(\C#N)c2cc(OC)c(OC)c(OC)c2)cc1
GI50 (SK-MEL-2): 80 nM
GI50 [1]: 10 nM
GI50 (KM12): < 10 nM
GI50 [2]: 40 nM
GI50 (A549): 10 nM
GI50 [3]: 30 nM
GI50 [4]: 20 nM
GI50 [5]: 20 nM
GI50 (A498): < 10 nM
GI50 (K562): < 10 nM
GI50 (MDA-MB-468): 20 nM
GI50 (MDA-MB-231): 30 nM
GI50 [6]: < 10 nM
GI50 (HT-29): < 10 nM
GI50 [7]: < 10 nM
GI50 [8]: 10 nM
GI50 [9]: 30 nM
GI50 (NCI/ADR-RES): < 10 nM
GI50 [10]: 30 nM
GI50 (U-251): 20 nM
GI50 [11]: < 10 nM
GI50 (M14): 10 nM
GI50 [12]: 60 nM
GI50 [13]: 20 nM
GI50 [14]: 10 nM
GI50 (ACHN): 10 nM
GI50 [15]: 40 nM
GI50 (786-0): 20 nM
GI50 [16]: < 10 nM
GI50 [17]: < 10 nM
GI50 (CCRF-CEM): 30 nM
GI50 (NCI-H522): < 10 nM
GI50 (SR): < 10 nM
GI50 [18]: < 10 nM
GI50 [19]: 10 nM
GI50 (NCI-H23): 50 nM
GI50 (MDA-MB-435): < 10 nM
GI50 [20]: < 10 nM
GI50 (SK-MEL-5): 10 nM
GI50 [21]: < 10 nM
GI50 [22]: < 10 nM
GI50 (MCF7): < 10 nM
GI50 [23]: < 10 nM

COc1ccc(/C=C\c2cc(OC)c(OC)c(OC)c2)cc1O [COMBRETASTATIN A4]
GI50 (SK-MEL-2): 4 nM
GI50 [1]: 14 nM
GI50 (KM12): 5 nM
GI50 [2]: 6 nM
GI50 (A549): 16 nM
GI50 [3]: 3 nM
GI50 [4]: 3 nM
GI50 [5]: 15 nM
GI50 (A498): 6 nM
GI50 (K562): 2 nM
GI50 [6]: 3 nM
GI50 (HT-29): 100 nM
GI50 [7]: 8 nM
GI50 [8]: 3 nM
GI50 [9]: 3 nM
GI50 [10]: 3 nM
GI50 (U-251): 4 nM
GI50 (M14): 3 nM
GI50 [12]: 4 nM
GI50 [13]: 2 nM
GI50 (SK-MEL-28): 8 nM
GI50 [14]: 3 nM
GI50 (ACHN): 6 nM
GI50 [15]: 63 nM
GI50 (786-0): 100 nM
GI50 [16]: 4 nM
GI50 [17]: 19 nM
GI50 (CCRF-CEM): 3 nM
GI50 (NCI-H522): 2 nM
GI50 (SR): 3 nM
GI50 [18]: 59 nM
GI50 [19]: 100 nM
GI50 (NCI-H23): 3 nM
GI50 [20]: 2 nM
GI50 (CAKI-1): 26 nM
GI50 (SK-MEL-5): 4 nM
GI50 [21]: 3 nM
GI50 [22]: 4 nM
GI50 [23]: 6 nM

COc1ccc(/C=C/c2cc(OC)cc(OC)c2/C=C(\C#N)c2ccccc2OC)cc1
GI50 (SK-MEL-2): 2130 nM
GI50 [1]: 3590 nM
GI50 (KM12): 640 nM
GI50 [2]: 4180 nM
GI50 (A549): 3560 nM
GI50 [3]: 2850 nM
GI50 [5]: 5280 nM
GI50 (A498): 1370 nM
GI50 (K562): 430 nM
GI50 (MDA-MB-468): 1700 nM
GI50 (MDA-MB-231): 2830 nM
GI50 [6]: 1550 nM
GI50 (HT-29): 480 nM
GI50 [7]: 2280 nM
GI50 [9]: 3300 nM
GI50 (NCI/ADR-RES): 710 nM
GI50 [10]: 2790 nM
GI50 (U-251): 2770 nM
GI50 [11]: 1340 nM
GI50 (M14): 1140 nM
GI50 [12]: 8770 nM
GI50 [13]: 580 nM
GI50 (SK-MEL-28): 4220 nM
GI50 [14]: 710 nM
GI50 (ACHN): 4250 nM
GI50 [15]: 5470 nM
GI50 (786-0): 3250 nM
GI50 [16]: 760 nM
GI50 [17]: 3440 nM
GI50 (CCRF-CEM): 2240 nM
GI50 (NCI-H522): 250 nM
GI50 (SR): 280 nM
GI50 [18]: 4730 nM
GI50 [19]: 2280 nM
GI50 (MDA-MB-435): 280 nM
GI50 [20]: 1380 nM
GI50 (CAKI-1): 2200 nM
GI50 (SK-MEL-5): 2440 nM
GI50 [21]: 1290 nM
GI50 [22]: 2510 nM
GI50 (MCF7): 720 nM

Source: ChEMBL document CHEMBL3739271, “Synthesis and evaluation of a series of resveratrol analogues as potent anti-cancer agents that target tubulin” (2015)
